Shown are actives, neighbours in structure and some others; about 1.6% of the full set was active somewhere.
procasp3 activ: procaspase-3 (human) activation | recombinant procaspase-3 D3A, Ac-DEVD-pNA absorbance 405 nm | activation, % at 8.5 µM | 330,000 compounds, 0.11% hits | AID 463141;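 active = activation above the mean of all tested compounds plus 3 SD, cut at about 21% in these data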;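 note: 0% = DMSO alone and 100% = DMSO wells spiked with extra 5 µM PC-3 D3A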
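Compound: 8.5 µM single point, 0.8% DMSO / Material: Autoprocessing-dead procaspase-3 D3A mutant enzyme / Timing: 1 h preincubation plus 2 h reaction at 25 °C / Medium: Zinc-free HEPES/NaCl buffer with 0.01% Triton X-100 at pH 7.4 / Technique: 405 nm absorbance of p-nitroaniline, reads at 0 and 120 min / Repeats: one well per compound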
Neddyl block: cullin neddylation inhibition | P61081+Q13564 | TR-FRET cullin neddylation, biochemical | calls only at 25 µM | 360,000 compounds, 0.58% hits; in the data active = inhibition above about 36%
KLK7 zymogen act: proKLK7 (human) activation, primary screen. P49862. purified proKLK7, EDANS-DABCYL substrate fluorescence; 100% is mature enzyme control, 0% vehicle. activation, % at 7 µM. 370,000 compounds, 0.9% hits;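 active = activation above the mean of all tested compounds plus 3 SD, computed per campaign excluding outliers beyond control limits, cut at about 13% in these data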
Target sequence (P49862 whole entry, looked up): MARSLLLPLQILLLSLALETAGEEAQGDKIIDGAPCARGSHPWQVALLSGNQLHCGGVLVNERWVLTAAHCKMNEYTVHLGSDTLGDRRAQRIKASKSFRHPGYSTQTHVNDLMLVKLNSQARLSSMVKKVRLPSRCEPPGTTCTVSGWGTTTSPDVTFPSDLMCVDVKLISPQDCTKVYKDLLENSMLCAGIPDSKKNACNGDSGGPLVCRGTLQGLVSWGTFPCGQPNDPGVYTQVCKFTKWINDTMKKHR
proCasp7 act: activates human procaspase-7, counter-screen for procaspase-3 activators; P55210; recombinant procaspase-7, Ac-DEVD-pNA absorbance 405 nm; D23A/D198A/D206A triple mutant, cannot self-cleave; scale: DMSO 0, 5 µM enzyme 100; activation, % at 8.5 µM; 330,000 compounds, 0.093% hits; AID 463210;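 active = percent activation above the screen-wide mean plus 3 SD, cut at about 25% in these data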
Target sequence (P55210 whole entry D23A/D198A/D206A): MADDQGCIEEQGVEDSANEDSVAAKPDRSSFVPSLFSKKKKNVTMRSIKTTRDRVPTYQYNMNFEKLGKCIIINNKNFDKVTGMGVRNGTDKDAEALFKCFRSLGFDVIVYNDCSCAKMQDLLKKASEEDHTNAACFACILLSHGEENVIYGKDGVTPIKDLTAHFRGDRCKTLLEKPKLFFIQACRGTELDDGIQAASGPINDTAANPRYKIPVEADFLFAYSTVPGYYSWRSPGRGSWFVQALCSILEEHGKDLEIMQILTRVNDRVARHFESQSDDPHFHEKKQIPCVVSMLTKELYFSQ
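Material: Procaspase-7 triple mutant (PC-7 D3A) | Quantity: 2 µM procaspase-7 mutant as dispensed | Reagent: DEVD-pNA substrate | Times: 1 h preincubation, 2 h reaction | Technique: 405 nm absorbance of p-nitroaniline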
proKLK7 act conf: confirmation of human kallikrein-7 zymogen activators; 3,200 compounds, 68% hits; purified proKLK7, EDANS-DABCYL substrate fluorescence; scaled: vehicle 0, mature enzyme 100; activation, % at 7 µM; shares compounds with KLK7 zymogen act;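 active = activation, as change over the incubation, above the mean of all tested compounds plus 3 SD, cut at about 13% in these data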
EDANS interfere: optically interferes with EDANS-DABCYL signal, flagging KLK7 hits | shares compounds with KLK7 zymogen act | EDANS-DABCYL substrate fluorescence interference, no enzyme, 4 h; solvent 0%, active enzyme control 100% | activation, % at 7 µM | 3,200 compounds, 80% hits | AID 686952;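 active = activation above the all-compound mean plus 3 SD, ignoring values outside control-based bounds, cut at about 4.8% in these data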;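 note: value is the 4 h activation minus the activation read at time zero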
Numbers without * were called inactive; i = inactive; x = no result given.

SMILES | procasp3 activ | Neddyl block | KLK7 zymogen act | proCasp7 act | proKLK7 act conf | EDANS interfere
CSc1ccc(/C=C/C(=O)c2c(O)cc(C)oc2=O)cc1 | -9 | i | 14* | -12 | -4 | -3
CCCCN(CC)C(=O)CSc1nc2n[nH]c(C)c2c(=N)n1-c1cccc(C)c1 | -1 | i | 0 | 3 | x | x
COc1ccc(OC)c(/C=C/C(=O)N(C)CC(=O)Nc2ccc(C)cc2)c1 | -2 | x | 27* | 0 | 64* | 68*
Cc1sc(-c2ccccn2)nc1OC(=O)c1ccc(Cl)cc1 | 2 | i | 0 | 1 | x | x
COc1cccc2sc3cc(C#CC4(O)CCCCC4)ccc3c(=O)c12 | -5 | i | 0 | -9 | x | x
Cc1ccc(-c2cnc3cccnn23)cc1F | x | x | 23* | x | 5 | 7.6*
CNC(=S)NNC(=O)c1cccn(Cc2cccc(Cl)c2)c1=O | 0 | i | 15* | 11 | 30* | 34*
CCC(C)n1c(=N)c(C#N)cc2c(=O)n3cc(C)ccc3nc21 (stereo not given) | -25 | x | 3 | -23 | x | x
CC1CCCCC1N(C(=O)c1cc(C2CC2)on1)C1CCCCC1 (stereo not given) | x | x | 0 | x | x | x
CC1CCCCN1C(=O)c1cc2c(=O)n3ccccc3nc2s1 (stereo not given) | -2 | x | 32* | -7 | 40* | 40*
N#Cc1cc2c(=O)n3ccccc3nc2n(Cc2cccnc2)c1=O | -10 | i | 12 | -4 | x | x
CC(=O)Nc1cnc(/C=C\CCCO)cn1 | x | i | 2 | x | x | x
O=C(Nc1ccc(C2=CN(Cc3ccccc3)CCC2=O)cc1)OCc1ccccc1 | 4 | i | 20* | 4 | 0 | 1
Cc1cc(C)n2nc(SC(C)C(=O)N3CC(C)OC(C)C3)nc2n1 (stereo not given) | -11 | i | 0 | 9 | x | x
Cc1ccc(C)c(-n2c3nc(=O)n(C)c(=O)c-3cc3ccccc32)c1 | -6 | x | 28* | -2 | 15* | 23*
N=c1c(C(=O)NCCc2ccccc2)cc2c(=O)n3ccccc3nc2n1CC1CCCO1 (stereo not given) | -24 | x | 99* | -40 | 9 | 7.7*
CCC(N=c1cc(-c2ccc(OC)cc2)oc2ccc(C)cc12)C(=O)O (stereo not given) | -12 | x | 36* | -11 | 61* | 72*
Cc1csc(NC(=O)c2ccc(COc3ccccc3F)o2)n1 | x | x | 0 | x | x | x
O=C(NCCN1CCOCC1)c1cc2c(=O)n3ccccc3nc2n1Cc1ccccc1 | -2 | x | 41* | 3 | 81* | 73*
CC(OC(=O)c1cc(=O)[nH]c2ccccc12)C(=O)Nc1ccccc1F (stereo not given) | 4 | i | -35 | 6 | x | x
COC(=O)[C@@]12CCCCC3=C1N(CCC3)C(=O)[C@H]2CC(=O)NCc1ccc(C)o1 | x | x | 0 | x | x | x
Cn1c(=O)c2cc(NC(=O)NCc3ccc(F)cc3)ccc2n1C | x | x | 39* | x | 31* | 36*
O=C(O)COc1ccc(NC(=O)c2ccc3c(c2)C(=O)N(C2CCCCC2)C3=O)cc1 | -3 | i | 0 | 0 | x | x
CC(=O)c1ccc(-c2nc3ccccc3n2C)o1 | 5 | i | 67* | 5 | 57* | 59*
CONC(=O)c1ccc(-c2cccc3nccn23)cc1 | x | i | 13* | x | 6 | 12*
SMILES | procasp3 activ | Neddyl block | KLK7 zymogen act | proCasp7 act | proKLK7 act conf | EDANS interfere
Cc1cc(=O)oc2c(CN3CCN(C)CC3)c(O)c(Cl)cc12 | 0 | x | 58* | 5 | 76* | 77*
[O-][n+]1ccccc1/C=C/c1ccccc1 | -9 | i | 0 | -4 | x | x
N#Cc1cc2ccc(N3CCOCC3)cc2cc1C#N | 2 | i | 34* | 0 | -88 | -48
Cc1cccc(-c2nnc(-c3ccc(N)cc3)o2)c1 | 4 | x | 1 | 9 | x | x
Cc1cc(N/N=C/c2cccc(Cl)c2)nc(NCc2ccccc2)n1 | 0 | i | -1 | 0 | x | x
COc1ccc(S(=O)(=O)N2CCOC2CNC(=O)C(=O)NCc2ccc3c(c2)OCO3)cc1 (stereo not given) | 5 | i | 0 | 5 | x | x
COC(=O)C1CN(Cc2ccc(C)cc2)CCS(=O)(=O)N1Cc1cn(Cc2ccccc2)nn1 (stereo not given) | x | x | 0 | x | x | x
CCN(C)c1ccc(/C=N\n2nnnc2N)cc1 | -6 | x | 13* | -6 | 46* | 43*
O=C(OC12CCCN(C1)/C(=C/c1ccc(Cl)cc1)C2)c1ccno1 (stereo not given) | x | x | 0 | x | x | x
COc1cc(C2Nc3ccccc3C(=O)N2c2ccccc2OC)ccc1O (stereo not given) | -2 | x | 13* | -3 | 15* | 17*
CCCc1cc(=O)oc2c(CN3CCN(C)CC3)c(O)ccc12 | 10 | x | 46* | 13 | 66* | 75*
Cc1c(-c2ccccc2)c(=O)oc2cc(O)ccc12 | 16 | x | 25* | 25 | 65* | 69*
CCOC(=O)c1cnn(-c2cc(C)cc(C)c2)c1N | -1 | i | -1 | -2 | x | x
Nc1ccc(C(=O)Nc2ccc3c(O)cc(S(=O)(=O)O)cc3c2)cc1 | x | i | 0 | x | x | x
CCc1ccc2oc(C(=O)Nc3ccc(S(N)(=O)=O)cc3)c(C)c2c1 | -3 | x | 0 | 0 | x | x
NC(=O)N/N=C/c1cn(-c2ccccc2)nc1-c1cccs1 | -6 | i | 0 | -3 | x | x
CN(C)CCCNc1oc(-c2cccc(Cl)c2)nc1C#N | 11 | x | 51* | 5 | 17* | 26*
COc1cc(/C=C/C(=O)OCC(=O)Nc2ccc3c(c2)OCCO3)ccc1OCC#N | -4 | i | 38* | 2 | 128* | 110*
CCOc1cc(NC(=O)c2ccco2)c(OCC)cc1NC(=O)c1ccco1 | 7 | x | 0 | -2 | x | x
CCn1ncc(-c2ccnc3cc(C(=O)O)nn23)c1C | -4 | x | 13* | -1 | 39* | 44*
CCN(C(=O)CSc1nnc(-c2cccnc2)n1Cc1ccco1)c1ccccc1C | x | x | 0 | x | x | x
CCCCc1cc(=O)oc2c(CN3CCCC3)c(O)c(Cl)cc12 | 1 | i | 63* | 1 | 71* | 82*
COc1cc(-c2cc(C(=O)Nc3ccc(S(N)(=O)=O)cc3)c3ccccc3n2)cc(OC)c1OC | 5 | x | -4 | -2 | x | x
CC1C2CC(CC1(C)C)N(C(=O)Nc1ccc3nccnc3c1)C2 (stereo not given) | -4 | x | 18* | 0 | -1 | -1
CC(=O)OCCCN1CCC2(CCCCC2)C1=O | x | x | 0 | x | x | x
C[C@@H](/C=C/C(=O)OC(C)(C)C)Sc1ccc(C(C)(C)C)cc1 | x | x | -1 | x | x | x

Bioassay records from PubChem BioAssay.
